Reference: ChEMBL document CHEMBL1121639, “Analgesic narcotic antagonists. 5. 7,7-Dimethyldihydrocodeinones and 7,7-dimethyldihydromorphinones” (1981)
Calls of active or inactive are those of the source. No cut-off for these calls is given here.

Assays:
[1] = organism: Rattus norvegicus; experiment: Narcotic antagonist activity against an ED80 of morphine in the modified rat tail-flick assay; type: functional
[2] = system: Mus musculus; experiment: Analgesic agonist activity in acetic acid induced mouse writhing assay, subcutaneous administration; type: functional; conditions: sc
Summary of the method: (§1)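 Test agents given as solutions: salts in distilled water; free bases dissolved by adding 1 N HCl, then further diluted.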

[3] = system: Mus musculus; experiment: Compound was tested for the analgesic agonist activity in acetic acid induced mouse writhing assay on subcutaneous administration; Inactive at 25 umol/kg.; type: functional, organism-based; summary of the method: as §1
[4] = system: Rattus norvegicus; experiment: Compound was tested for analgesic agonist activity in heat stimulus rat tail-flick assay on subcutaneous administration; Inactive at 25 mg/kg; type: functional, organism-based; design: dose 25 mg/kg; summary of the method: as §1
[5] = system: Rattus norvegicus; experiment: Analgesic agonist activity in heat stimulus rat tail-flick assay on subcutaneous administration; type: functional; conditions: sc; summary of the method: as §1
[6] = system: Mus musculus; experiment: Compound was tested for the analgesic agonist activity in acetic acid induced mouse writhing assay on subcutaneous administration; Inactive at 28 umol/kg.; type: functional, organism-based; summary of the method: as §1
[7] = system: Mus musculus; experiment: Compound was tested for the analgesic agonist activity in acetic acid induced mouse writhing assay on subcutaneous administration; Inactive at 20 umol/kg.; type: functional, organism-based; summary of the method: as §1
[8] = system: Mus musculus; experiment: Compound was tested for the analgesic agonist activity in acetic acid induced mouse writhing assay on subcutaneous administration; Inactive at 16 umol/kg.; type: functional, organism-based; summary of the method: as §1
[9] = system: Mus musculus; experiment: Compound was tested for the analgesic agonist activity in acetic acid induced mouse writhing assay on subcutaneous administration; Inactive at 26 umol/kg.; type: functional, organism-based; summary of the method: as §1
[10] = system: Mus musculus; experiment: Compound was tested for the analgesic agonist activity in acetic acid induced mouse writhing assay on subcutaneous administration; Inactive at 23 umol/kg.; type: functional, organism-based; summary of the method: as §1
[11] = system: Rattus norvegicus; experiment: Compound was tested for analgesic agonist activity in heat stimulus rat tail-flick assay on subcutaneous administration; Inactive at 25 umol/kg; type: functional, organism-based; summary of the method: as §1
[12] = system: Mus musculus; experiment: Compound was tested for the analgesic agonist activity in acetic acid induced mouse writhing assay on subcutaneous administration; Inactive at 25 umol/kg; type: functional, organism-based; summary of the method: as §1
[13] = system: Rattus norvegicus; experiment: Compound was tested for the analgesic agonist activity in heat stimulus rat tail-flick assay; Inactive at 26 umol/kg; type: functional, organism-based; summary of the method: as §1

In the case of `CC[C@@H]1C2[C@H]3Cc4ccc(OC)c5c4[C@@]2(CCN3CC2CCC2)[C@@H](O5)C(=O)C1(C)C` (some centres undefined), the ED50 [1] is reported as > 23 µmol/kg and the ED50 [2] is reported as > 23 µmol/kg.

For `COc1ccc2c3c1O[C@H]1[C@H](O)C(CO)(CO)CC4[C@@H](C2)N(C)CC[C@@]341` (some centres undefined), the ED50 [3] was “inactive” and the ED50 [4] was “inactive”.

For `COc1ccc2c3c1O[C@H]1C(=O)CC[C@H]4[C@@H](C2)N(C)CC[C@]314` [HYDROCODONE], the ED50 [5] was 5.2 µmol/kg and the ED50 [2] was 2.4 µmol/kg.

`COc1ccc2c3c1O[C@H]1C(=O)C(C)(C)[C@H](C)C4[C@@H](C2)N(C)CC[C@@]341` (some centres undefined) gave an ED50 [5] of 4.2 µmol/kg and an ED50 [2] of 2.5 µmol/kg.

In the case of `COc1ccc2c3c1O[C@H]1C(=O)C(C)(C)[C@H](C)C4[C@@H](C2)N(CC2CCC2)CC[C@@]341` (some centres undefined), the ED50 [1] is reported as 4.7 µmol/kg and the ED50 [2] is reported as 17.2 µmol/kg.

In the case of `CC1(C)CC2[C@H]3Cc4ccc(O)c5c4[C@@]2(CCN3CC2CC2)[C@@H](O5)C1=O` (some centres undefined), the ED50 [1] is reported as 1.2 µmol/kg and the ED50 [6] is reported as “inactive”.

`CC[C@@H]1C2[C@H]3Cc4ccc(OC)c5c4[C@@]2(CCN3CC2CC2)[C@@H](O5)C(=O)C1(C)C` (some centres undefined) was tested, and the ED50 [1] was > 20 µmol/kg and the ED50 [7] was “inactive”.

Compound `CC[C@@H]1C2[C@H]3Cc4ccc(O)c5c4[C@@]2(CCN3C)[C@@H](O5)C(=O)C1(C)C` (some centres undefined) has an ED50 [5] of 0.62 µmol/kg and an ED50 [2] of 0.6 µmol/kg.

With `CC[C@@H]1C2[C@H]3Cc4ccc(O)c5c4[C@@]2(CCN3CC2CC2)[C@@H](O5)C(=O)C1(C)C` (some centres undefined) the ED50 [1] was 2.4 µmol/kg and the ED50 [8] was “inactive”.

`COc1ccc2c3c1O[C@H]1C(=O)C(C)(C)CC4[C@@H](C2)N(CC2CCC2)CC[C@@]341` (some centres undefined) was tested, and the ED50 [1] was > 26 µmol/kg and the ED50 [9] was “inactive”.

Work on `CN1CC[C@]23c4c5ccc(O)c4O[C@H]2C(=O)C(C)(C)CC3[C@H]1C5` (some centres undefined) yielded an ED50 [5] of 0.99 µmol/kg and an ED50 [2] of 0.19 µmol/kg.

For `CC1(C)CC2[C@H]3Cc4ccc(O)c5c4[C@@]2(CCN3CC2CCC2)[C@@H](O5)C1=O` (some centres undefined), the ED50 [1] was > 24 µmol/kg and the ED50 [2] was 2.2 µmol/kg.

`CC[C@@H]1C2[C@H]3Cc4ccc(O)c5c4[C@@]2(CCN3CC2CCC2)[C@@H](O5)C(=O)C1(C)C` (some centres undefined) was tested, and the ED50 [1] was 2.8 µmol/kg and the ED50 [2] was 18.5 µmol/kg.

`C[C@H]1[C@H]2Cc3ccc(O)cc3[C@]1(C)CCN2CC1CC1` [CYCLAZOCINE] gave an ED50 [1] of 0.81 µmol/kg and an ED50 [2] of 0.41 µmol/kg.

`CC[C@@H]1C2[C@H]3Cc4ccc(OC)c5c4[C@@]2(CCN3C)[C@@H](O5)C(=O)C1(C)C` (some centres undefined) showed an ED50 [5] of 13.9 µmol/kg and an ED50 [2] of 4.4 µmol/kg.

For `CC(C)=CCN1CC[C@@]2(C)c3cc(O)ccc3C[C@@H]1[C@@H]2C`, the ED50 [1] was 36.4 µmol/kg and the ED50 [2] was 13 µmol/kg.

For `COc1ccc2c3c1O[C@H]1[C@@H](O)C=C[C@H]4[C@@H](C2)N(C)CC[C@@]341` [CODEINE], the ED50 [5] was 75 µmol/kg and the ED50 [2] was 10.3 µmol/kg.

With `CC[C@@H]1C2[C@H]3Cc4ccc(OC)c5c4[C@@]2(CCN3C)[C@@H](O5)[C@H](O)C1(C)C` (some centres undefined) the ED50 [5] was > 22 µmol/kg and the ED50 [2] was 21.5 µmol/kg.

With `C[C@@H]1C2[C@H]3Cc4ccc(O)c5c4[C@@]2(CCN3CC2CC2)[C@@H](O5)C(=O)C1(C)C` (some centres undefined) the ED50 [1] was 0.38 µmol/kg and the ED50 [10] was “inactive”.

In the case of `C[C@@H]1C2[C@H]3Cc4ccc(O)c5c4[C@@]2(CCN3CC2CCC2)[C@@H](O5)C(=O)C1(C)C` (some centres undefined), the ED50 [1] is reported as > 25 µmol/kg and the ED50 [2] is reported as > 25 µmol/kg.

For `COc1ccc2c3c1O[C@H]1[C@H](O)C(C)(C)CC4[C@@H](C2)N(C)CC[C@@]341` (some centres undefined), the ED50 [5] was 30.4 µmol/kg and the ED50 [2] was 6.5 µmol/kg.

`CC[C@@H]1C2[C@H]3Cc4ccc(OC)c5c4[C@@]2(CCN3C)[C@@H](O5)[C@H](O)C1(CO)CO` (some centres undefined) was tested, and the ED50 [11] was “inactive” and the ED50 [12] was “inactive”.

With `COc1ccc2c3c1O[C@H]1[C@@H]4OC[C@]4(C)[C@H](C)C4[C@@H](C2)N(C)CC[C@@]341` (some centres undefined) the ED50 [5] was > 23 µmol/kg and the ED50 [2] was 1.8 µmol/kg.

For `COc1ccc2c3c1O[C@H]1C(=O)C(C)(C)CC4[C@@H](C2)N(C)CC[C@@]341` (some centres undefined), the ED50 [5] was 9.8 µmol/kg and the ED50 [2] was 3.9 µmol/kg.

In the case of `COc1ccc2c3c1O[C@H]1[C@H](O)C(CO)(CO)[C@H](C)C4[C@@H](C2)N(C)CC[C@@]341` (some centres undefined), the ED50 [13] is reported as “inactive” and the ED50 [2] is reported as > 26 µmol/kg.

`COc1ccc2c3c1O[C@H]1C(=O)C(C)(C)CC4[C@@H](C2)N(CC2CC2)CC[C@@]341` (some centres undefined) gave an ED50 [1] of 6.7 µmol/kg and an ED50 [2] of 5.3 µmol/kg.

With `COc1ccc2c3c1O[C@H]1[C@H](O)C(C)(C)[C@H](C)C4[C@@H](C2)N(C)CC[C@@]341` (some centres undefined) the ED50 [5] was 15.6 µmol/kg and the ED50 [2] was 3.8 µmol/kg.

`COc1ccc2c3c1O[C@H]1[C@@H]4OC[C@]4(C)CC4[C@@H](C2)N(C)CC[C@@]341` (some centres undefined) was tested, and the ED50 [5] was > 30 µmol/kg and the ED50 [2] was 1.9 µmol/kg.

With `COc1ccc2c3c1O[C@H]1[C@@H](O)C(C)(C)CC4[C@@H](C2)N(C)CC[C@@]341` (some centres undefined) the ED50 [2] was 12.7 µmol/kg.

In the case of `CC[C@@H]1C2[C@H]3Cc4ccc(OC)c5c4[C@@]2(CCN3C)[C@@H](O5)[C@@H]2OC[C@]12C` (some centres undefined), the ED50 [5] is reported as > 28 µmol/kg and the ED50 [2] is reported as 11.1 µmol/kg.

`Oc1ccc2c(c1)[C@@]13CCCC[C@@]1(O)[C@@H](C2)N(CC1CCC1)CC3` [BUTORPHANOL] was tested, and the ED50 [1] was 2 µmol/kg and the ED50 [2] was 0.34 µmol/kg.

With `CN1CC[C@]23c4c5ccc(O)c4O[C@H]2C(=O)CC[C@H]3[C@H]1C5` [HYDROMORPHONE] the ED50 [5] was 1.3 µmol/kg.

In the case of `COc1ccc2c3c1O[C@H]1C(=O)C(C)(C)[C@H](C)C4[C@@H](C2)N(CC2CC2)CC[C@@]341` (some centres undefined), the ED50 [1] is reported as 7.3 µmol/kg and the ED50 [2] is reported as > 26 µmol/kg.
